Reference: ChEMBL document CHEMBL1127648, “Synthesis of 2-piperazinylbenzothiazole and 2-piperazinylbenzoxazole derivatives with 5-HT3 antagonist and 5-HT4 agonist properties” (J Med Chem, 1994)

Assays:
[1] = molecular target: T1, Serotonin 1 (5-HT1) receptor (Rattus norvegicus, UniProt P28564+P30940+P19327+P28565); assay: Binding affinity towards 5-hydroxytryptamine 1 receptor using [3H]5-HT as radioligand; type: protein assay
In short: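 Rat cortex homogenized in 50 mM Tris-HCl and preincubated at 37 °C for 10 min. Membranes were resuspended with 0.1% ascorbic acid and 10 μM pargyline. Incubated with 0.3 nM [3H]-5-HT and varying test concentrations at 37 °C for 10 min, then filtered and counted by scintillation. IC50 is the mean of 4–6 experiments.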

[2] = organism: Rattus norvegicus; assay: The compound was evaluated for the intrinsic activity in rat isolated esophageal tunica muscularis mucose; type: functional
In short: (§1)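 Inner smooth-muscle tube of rat oesophagus (external muscularis propria removed), held in Tyrode's solution at 37 °C, pH 7.4, aerated 95% O2/5% CO2, under 250 mg tension, equilibrated 60 min. Relaxation of carbachol-induced contraction measured from agonist concentration-effect curves. Means of 8 experiments (24 for 5-HT).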

[3] = test system: Rattus norvegicus; assay: The compound was evaluated for the percentage increase in gastric emptying for a dose of 7.5 mg/kg perorally in rat.; type: functional, Stomach; conditions: route oral
In short: (§2)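 Wistar rats (160 ± 10 g) fasted overnight, dosed orally with vehicle or compound. After 60 min, gavage with 40 steel spheroids (1 mm) in 2 mL 3% carboxymethylcellulose. Killed by CO2 60 min later; spheroids left in the stomach were counted. Emptying is expressed as a percentage of paired controls.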

[4] = organism: Rattus norvegicus; assay: Agonist potency in rat isolated esophageal tunica muscularis mucose.; type: functional; in short: as §1
[5] = The compound was evaluated for equipotent concentration ratio (ECR). whereECR = IC40 test agonist / IC40 5-HT; type: functional
In short: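 Rat oesophageal tunica muscularis mucosae precontracted with carbachol. Two concentration-effect curves were run in the same strip, first to 5-HT and then to 5-HT or the test agonist. […] Only paired experiments were used.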

[6] = molecular target: D(2) dopamine receptor (Rattus norvegicus, UniProt P61169); assay: Displacement of [3H]spiroperidol from D2 dopamine receptor
Sequence of D(2) dopamine receptor (P61169 whole entry): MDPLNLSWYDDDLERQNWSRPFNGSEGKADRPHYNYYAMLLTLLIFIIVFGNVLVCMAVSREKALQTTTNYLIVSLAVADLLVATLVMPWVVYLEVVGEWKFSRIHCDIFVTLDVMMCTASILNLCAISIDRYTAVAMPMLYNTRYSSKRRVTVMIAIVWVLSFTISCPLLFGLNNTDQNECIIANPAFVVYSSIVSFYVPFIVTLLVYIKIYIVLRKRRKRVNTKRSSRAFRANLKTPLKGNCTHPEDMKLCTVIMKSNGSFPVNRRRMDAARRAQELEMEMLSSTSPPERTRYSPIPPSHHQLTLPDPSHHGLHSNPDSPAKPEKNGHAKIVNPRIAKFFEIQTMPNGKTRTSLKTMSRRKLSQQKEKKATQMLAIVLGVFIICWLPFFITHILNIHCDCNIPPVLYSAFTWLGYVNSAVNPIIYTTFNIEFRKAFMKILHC

[7] = test system: Rattus norvegicus; assay: The compound was evaluated for the percentage increase in gastric emptying for a dose of 10 mg/kg perorally in rat.; type: functional, Stomach; conditions: route oral; in short: as §2
[8] = organism: Rattus norvegicus; assay: The compound was evaluated for the percentage inhibition in rat aorta stimulated with 30 uM 5-HT and tested at fixed concentration of 10 uM; type: functional
[9] = molecular target: T2, Serotonin 3 (5-HT3) receptor (Rattus norvegicus, UniProt P35563+Q9JJ16); assay: Inhibition of [3H]BRL-43694 binding to rat 5-hydroxytryptamine 3 receptor; type: protein-complex assay
T2 sequence (P35563 whole entry): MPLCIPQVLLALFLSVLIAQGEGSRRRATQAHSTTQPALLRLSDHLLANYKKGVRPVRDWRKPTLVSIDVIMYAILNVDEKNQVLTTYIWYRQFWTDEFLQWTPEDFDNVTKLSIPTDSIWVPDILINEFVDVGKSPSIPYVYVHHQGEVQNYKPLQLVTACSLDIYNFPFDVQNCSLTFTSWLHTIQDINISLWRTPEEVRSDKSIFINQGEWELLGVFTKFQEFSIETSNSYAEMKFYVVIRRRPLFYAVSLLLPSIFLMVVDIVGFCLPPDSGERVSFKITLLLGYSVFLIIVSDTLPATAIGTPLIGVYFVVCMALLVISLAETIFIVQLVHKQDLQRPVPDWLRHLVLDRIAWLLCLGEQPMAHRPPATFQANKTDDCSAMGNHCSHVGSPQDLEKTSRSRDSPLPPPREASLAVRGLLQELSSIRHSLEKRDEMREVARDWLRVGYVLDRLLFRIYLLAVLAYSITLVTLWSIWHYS
T2 sequence (Q9JJ16 whole entry): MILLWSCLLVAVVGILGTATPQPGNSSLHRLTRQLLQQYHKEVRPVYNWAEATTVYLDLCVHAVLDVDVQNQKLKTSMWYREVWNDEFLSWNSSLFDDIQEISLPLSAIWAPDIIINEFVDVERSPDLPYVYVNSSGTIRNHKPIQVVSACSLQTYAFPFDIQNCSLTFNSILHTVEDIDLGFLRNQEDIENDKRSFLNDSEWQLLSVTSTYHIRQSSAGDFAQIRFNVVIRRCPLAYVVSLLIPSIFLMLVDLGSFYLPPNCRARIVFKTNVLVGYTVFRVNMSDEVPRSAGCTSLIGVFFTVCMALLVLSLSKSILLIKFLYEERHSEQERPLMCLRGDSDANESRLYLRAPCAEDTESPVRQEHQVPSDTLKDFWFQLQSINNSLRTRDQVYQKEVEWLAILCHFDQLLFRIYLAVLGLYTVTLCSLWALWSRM

[10] = test system: Rattus norvegicus; assay: The compound was evaluated for the percentage increase in gastric emptying for a dose of 5 mg/kg perorally in rat.; type: functional, Stomach; conditions: route oral; in short: as §2
[11] = organism: Cavia porcellus; assay: The compound was evaluated for the percentage inhibition in guinea pig ileum stimulated with 10 uM 5-HT and tested at fixed concentration of 10 uM; type: functional
In short: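 Guinea pig ileum in oxygenated physiological solution with 1 μM methysergide at 37 °C, isometric recording, 0.5 g resting tension. Response to 10 μM 5-HT set as 100%. After 30 min incubation with compound at 10 μM, 5-HT was re-added; response expressed as % of the previous 5-HT response.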

[12] = organism: Cavia porcellus; assay: The compound was evaluated for the pA2 value that was estimated using 2-methyl-5-HT in five to seven different tissues in guinea pig ileum; type: functional; conditions: read-out: pA2 (converted)
In short: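 Guinea pig ileum in oxygenated physiological solution with 1 μM methysergide at 37 °C, isometric contractions at 0.5 g tension.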

[13] = molecular target: Serotonin 3 (5-HT3) receptor (Rattus norvegicus) (UniProt P35563+Q9JJ16); assay: Inhibition dose for 50 percent antagonism for 5-hydroxytryptamine 3 receptor in vivo in rats; type: functional, organism-based
In short: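 Male Sprague-Dawley rats (500–550 g) under urethane (1 g/kg ip), with heart rate taken from the carotid pressure signal. 5-HT 4 μg/kg iv bolus every 15 min elicited von Bezold-Jarisch bradycardia. […] ID50 by Litchfield-Wilcoxon.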

[14] = test system: Rattus norvegicus; assay: The compound was evaluated for the percentage increase in gastric emptying for a dose of 5 mg/kg perorally in rat; type: functional, Stomach; conditions: route oral; in short: as §2
[15] = test system: Rattus norvegicus; assay: The compound was evaluated for the percentage increase in gastric emptying for a dose of 7.5 mg/kg perorally in rat; type: functional, Stomach; conditions: route oral; in short: as §2
[16] = test system: Rattus norvegicus; assay: The compound was evaluated for the percentage increase in gastric emptying for a dose of 10 mg/kg perorally in rat; type: functional, Stomach; conditions: route oral; in short: as §2
[17] = organism: Rattus norvegicus; assay: The compound was evaluated for the value in rat isolated esophageal tunica muscularis mucose in rat; type: functional; in short: as §1
[18] = organism: Rattus norvegicus; assay: (§3) The compound was evaluated for the value in rat isolated esophageal tunica muscularis mucose; set-up: species or system Esophagus muscularis mucosa
In short: (§4)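 Rat oesophageal tunica muscularis mucosae was isolated by removing the muscularis propria. Strips were held in Tyrode's solution (pH 7.4) at 37 °C, aerated with 95% O2/5% CO2, under 250 mg tension, and equilibrated 60 min. Relaxation of carbachol-induced contraction was measured. Paired concentration-effect curves were run in the same preparation, first to 5-HT, then to the test agonist. ECR = IC40 test agonist/IC40 5-HT. Mean of 8 experiments.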

[19] = organism: Rattus norvegicus; assay: Ability of compounds to relax oesophagus expressed as equipotent concentration ratio (ECR) where ECR = IC40 test agonist / IC40 5-HT; type: functional; in short: as §4
[20] = organism: Rattus norvegicus; assay: The compound was evaluated for pEC50 of 5-HT in rat isolated esophageal tunica muscularis mucose; conditions: in vitro
[21] = organism: Rattus norvegicus; assay: as §3; type: functional; in short: as §4
[22] = test system: Rattus norvegicus; assay: The compound was evaluated for the percentage increase in gastric emptying for a dose of 1 mg/kg perorally in rat; type: functional, Stomach; conditions: route oral; in short: as §2
[23] = molecular target: T1, Serotonin 1 (5-HT1) receptor; assay: The compound was evaluated for the binding affinity towards 5-hydroxytryptamine 1 using [3H]5-HT as radioligand; type: protein assay
In short: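 Membranes were resuspended with 0.1% ascorbic acid and 10 μM pargyline. Incubated with 0.3 nM [3H]-5-HT and varying test concentrations at 37 °C for 10 min, then filtered and counted by scintillation.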

| SMILES | IC50 [1] | IC50 [6] [µM] | Inhibition [8] [%] | IC50 [9] [µM] | Inhibition [11] [%] | Increase [16] [%] | further results |
| --- | --- | --- | --- | --- | --- | --- | --- |
| c1ccc2sc(N3CCN(Cc4ccc5c(c4)OCO5)CC3)nc2c1 | > 10 µM | > 10 | 21.2 | 0.95 | 74.5 |  | Intrinsic activity [2]: 0.91; Increase [3]: 43.3%; EC50 [4]: 0.263 µM; Ratio [5]: 22; Increase [7]: 62.8%; Increase [10]: 45%; Kb [12]: 0.316 µM; ID50 [13]: 0.18 mg/kg |
| COc1cc(N)c(Cl)cc1C(=O)NC1CCN(CCCOc2ccc(F)cc2)CC1OC (stereo not given) [CISAPRIDE] |  |  |  |  | 98.1 | 67 | Intrinsic activity [2]: 0.92; Increase [14]: 47.2%; Increase [15]: 59.5%; EC50 [17]: 0.0589 µM; Kb [12]: 0.001 µM |
| c1ccc(CN2CCN(c3nc4ccccc4s3)CC2)cc1 | > 0.00001 M | > 10 | 14.8 | 0.033 | 74.4 | 44.6 | Kb [12]: 0.501 µM; ID50 [13]: 0.16 mg/kg |
| Cc1[nH]c2ccc(O)cc2c1CCN |  |  |  |  |  |  | Intrinsic activity [2]: 1; CL [18]: 4.9%; Ratio [19]: 643 |
| O=C(c1ccc(F)cc1)C1CCN(CCn2c(=O)[nH]c3ccccc3c2=O)CC1 [KETANSERIN] |  |  | 90 |  |  |  |  |
| COc1ccccc1N1CCN(c2nc3ccccc3o2)CC1 | > 10 µM | > 10 | 14.7 | > 10 | 25.6 |  |  |
| NCCc1c[nH]c2ccc(O)cc12 [SEROTONIN] |  |  |  |  |  |  | pEC50 [20]: 7.91; Intrinsic activity [21]: 1 |
| Cc1nccn1CC1CCc2c(c3ccccc3n2C)C1=O (stereo not given) [ONDANSETRON] |  |  |  |  |  |  | Increase [22]: 44.2% |
| Oc1ccccc1N1CCN(c2nc3ccccc3s2)CC1 | > 10 µM | > 10 | 49.3 | > 10 | 40.8 | -14.2 |  |
| Oc1ccccc1N1CCN(c2nc3ccccc3o2)CC1 | > 10 µM | > 10 | 29.1 | > 10 | 46.1 | -30.2 |  |
| c1ccc(CN2CCN(c3nc4ccccc4o3)CC2)cc1 | > 10 µM | > 10 | 21.9 | > 10 | 48.8 | 15.1 |  |
| Clc1cccc(N2CCN(c3nc4ccccc4s3)CC2)c1 | > 10 µM | > 10 |  | > 10 | -21.9 |  |  |
| CCN(CC)CCNC(=O)c1cc(Cl)c(N)cc1OC [METOCLOPRAMIDE] |  |  |  |  |  | 37.1 |  |
| CCOc1ccccc1N1CCN(c2nc3ccccc3s2)CC1 |  | > 10 | 10.3 | > 10 | -22.2 |  | IC50 [23]: > 10 µM |
| c1ccc2oc(N3CCN(Cc4ccc5c(c4)OCO5)CC3)nc2c1 | > 10 µM | > 10 | 19.4 | > 10 | 55.8 | 23.1 |  |
| COc1ccccc1N1CCN(c2nc3ccccc3s2)CC1 | > 10 µM | > 10 | 7.1 | > 10 | 43 | -27.5 |  |
